Measured values published in PMC4129520 (Neuron, 2014).

Legend:
γ-secretase [1] = test: GM1-bound Aβ in TBS-Tx extracts of 3 mo J20 tg mice after Compound E; type: in vivo, mouse
Outline: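 3-month J20 transgenic mice were injected with test compound or vehicle, and brains were harvested 2.5 h or 5 h later. Brains were Dounce-homogenized in ice-cold TBS (20 mM Tris-HCl, 150 mM NaCl, pH 7.4) with protease inhibitors and spun 175,000 g for 30 min at 4 °C. The pellet was re-extracted the same way in TBS-1% Triton-X. Both extracts underwent R1282 IP, then WB: 3D6+6E10+266+2G3+21F12 for Aβ, CTβ for GM1. N=4 vehicle mice; mean ± SEM; 2-way ANOVA with Bonferroni post-test.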

γ-secretase [2] = conditions: ref Hong et al., 2011; cited from earlier work

C[C@H](NC(=O)Cc1cc(F)cc(F)c1)C(=O)N[C@H]1N=C(c2ccccc2)c2ccccc2N(C)C1=O [Compound E]
Levels of GM1-bound Aβ in TBS-Tx (γ-secretase [1]; 3 mo J20 tg mice, brains harvested 2.5 h or 5 h after injection, N=3 and 4 mice): decreased | Effect on total GM1 levels in the brain (γ-secretase [1]; data not shown): no effect | t1/2 of decline in brain ISF Aβ (γ-secretase [2]): ~ 2 h
